Three compounds from ChEMBL document CHEMBL5653631, “A Potent and Selective ULK1 Inhibitor Suppresses Autophagy and Sensitizes Cancer Cells to Nutrient Stress” (iScience, 2018) can be followed below.

The target in test [1] is T1, Serine/threonine-protein kinase Nek11 (Homo sapiens) (UniProt Q8NG66).
T1 sequence (whole entry): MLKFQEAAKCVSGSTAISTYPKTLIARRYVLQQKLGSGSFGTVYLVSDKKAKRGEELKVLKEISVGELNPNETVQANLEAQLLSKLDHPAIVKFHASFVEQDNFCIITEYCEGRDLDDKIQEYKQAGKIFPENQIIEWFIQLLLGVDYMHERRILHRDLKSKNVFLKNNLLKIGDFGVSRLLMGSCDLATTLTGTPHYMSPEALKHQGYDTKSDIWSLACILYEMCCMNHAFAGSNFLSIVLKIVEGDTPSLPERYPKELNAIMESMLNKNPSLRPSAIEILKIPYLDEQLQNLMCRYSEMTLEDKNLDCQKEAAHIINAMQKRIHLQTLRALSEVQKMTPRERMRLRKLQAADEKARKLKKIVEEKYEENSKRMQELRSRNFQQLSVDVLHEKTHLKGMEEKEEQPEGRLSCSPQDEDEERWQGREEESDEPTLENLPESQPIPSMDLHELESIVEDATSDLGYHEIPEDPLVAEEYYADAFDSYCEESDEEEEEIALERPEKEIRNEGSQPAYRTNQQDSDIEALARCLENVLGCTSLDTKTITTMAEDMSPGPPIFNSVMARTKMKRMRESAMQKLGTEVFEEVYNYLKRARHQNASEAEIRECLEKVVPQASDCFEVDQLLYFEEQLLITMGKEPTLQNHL
The experiment in a line: Inhibition of human recombinant NEK11 at 40 nM in presence of ATP by radiometric assay relative to control.

For test [2], the target named is Angiopoietin-1 receptor (Homo sapiens) (UniProt Q02763). The test can be described thus: Inhibition of human recombinant Tie2 at 40 nM related to control ULK1.
The target of test [3] is Activated CDC42 kinase 1 (Homo sapiens) (UniProt Q07912). The experiment in a line: Inhibition of human recombinant ACK at 500 nM related to control ULK1.
In test [4] the target is Cyclin-dependent kinase 12 (Homo sapiens) (UniProt Q9NYV4). The test can be described thus: Inhibition of human recombinant CRK7 at 500 nM related to control ULK1.
Test [5] addresses T2, cGMP-dependent protein kinase 2 (Homo sapiens) (UniProt Q13237).
T2 sequence (whole entry): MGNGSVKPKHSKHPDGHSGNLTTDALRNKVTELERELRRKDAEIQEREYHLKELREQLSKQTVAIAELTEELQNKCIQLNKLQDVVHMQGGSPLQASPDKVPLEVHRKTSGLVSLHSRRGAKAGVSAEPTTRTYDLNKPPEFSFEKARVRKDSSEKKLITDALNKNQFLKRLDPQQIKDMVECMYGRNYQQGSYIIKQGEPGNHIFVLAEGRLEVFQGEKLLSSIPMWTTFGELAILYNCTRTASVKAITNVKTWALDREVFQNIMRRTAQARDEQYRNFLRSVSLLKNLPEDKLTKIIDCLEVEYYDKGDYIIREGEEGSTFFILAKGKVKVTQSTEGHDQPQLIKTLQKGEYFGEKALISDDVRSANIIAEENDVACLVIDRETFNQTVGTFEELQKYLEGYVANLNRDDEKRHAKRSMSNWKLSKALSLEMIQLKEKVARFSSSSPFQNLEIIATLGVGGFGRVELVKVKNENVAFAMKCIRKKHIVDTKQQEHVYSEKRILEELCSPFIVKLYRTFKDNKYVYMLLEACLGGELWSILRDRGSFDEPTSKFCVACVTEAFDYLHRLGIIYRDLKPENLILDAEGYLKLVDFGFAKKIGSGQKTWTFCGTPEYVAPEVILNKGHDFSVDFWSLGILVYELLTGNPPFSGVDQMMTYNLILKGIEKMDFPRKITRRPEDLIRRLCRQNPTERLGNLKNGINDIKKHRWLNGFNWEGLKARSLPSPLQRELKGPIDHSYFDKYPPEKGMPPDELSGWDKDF
The experiment in a line: Inhibition of human recombinant PKG2 at 500 nM related to control ULK1.

Test [6] addresses Ribosomal protein S6 kinase alpha-3 (Homo sapiens) (UniProt P51812). The experiment in a line: Inhibition of human recombinant RSK2 at 500 nM related to control ULK1.
Test [7] deals with Serine/threonine-protein kinase tousled-like 2 (Homo sapiens) (UniProt Q86UE8). The test can be described thus: Inhibition of human recombinant TLK2 at 500 nM related to control ULK1.
Test [8] addresses T3, Activin receptor type-1 (Homo sapiens) (UniProt Q04771).
T3 sequence (whole entry): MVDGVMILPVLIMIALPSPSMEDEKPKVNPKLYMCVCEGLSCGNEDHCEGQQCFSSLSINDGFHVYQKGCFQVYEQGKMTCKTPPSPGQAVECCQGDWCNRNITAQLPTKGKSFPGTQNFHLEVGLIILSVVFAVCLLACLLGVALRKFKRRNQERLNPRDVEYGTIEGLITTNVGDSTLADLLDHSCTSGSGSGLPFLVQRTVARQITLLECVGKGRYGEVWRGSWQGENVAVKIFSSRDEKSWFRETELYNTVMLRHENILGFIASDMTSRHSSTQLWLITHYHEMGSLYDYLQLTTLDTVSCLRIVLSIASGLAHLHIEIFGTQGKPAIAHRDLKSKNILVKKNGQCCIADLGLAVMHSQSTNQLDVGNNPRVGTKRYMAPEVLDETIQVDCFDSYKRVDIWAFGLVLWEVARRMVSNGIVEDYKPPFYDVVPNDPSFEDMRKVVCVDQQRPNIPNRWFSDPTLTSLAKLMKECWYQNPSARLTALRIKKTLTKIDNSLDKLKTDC
The test can be described thus: Inhibition of human recombinant ALK2 at 15 nM in presence of ATP by radiometric assay relative to control. The method in brief: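 Panel of 327 recombinant human kinases, each assayed in vitro by radiometric activity assay in duplicate at a single inhibitor concentration per compound, chosen with reference to its ULK1 inhibition. Activity remaining was expressed as percent of vehicle control, and percent inhibition was calculated as 100 minus percent activity remaining.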

Test [9] addresses Serine/threonine-protein kinase B-raf (Homo sapiens) (UniProt P15056). The experiment in a line: Inhibition of human recombinant BRAF at 15 nM in presence of ATP by radiometric assay relative to control. In short, it runs like this:
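Part of a radiometric in vitro activity panel of 327 recombinant human kinases. Each kinase was tested in duplicate at one inhibitor concentration. Activity remaining was expressed as a percentage of the vehicle control, and percent inhibition was taken as 100 minus that value.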

For test [10], the target named is Serine/threonine-protein kinase 33 (Homo sapiens) (UniProt Q9BYT3). The experiment in a line: Inhibition of human recombinant STK33 at 15 nM in presence of ATP by radiometric assay relative to control.
Test [11] addresses Receptor tyrosine-protein kinase erbB-4 (Homo sapiens) (UniProt Q15303). The experiment in a line: Inhibition of human recombinant ErbB4 at 15 nM related to control ULK1.
In test [12] the target is Mitogen-activated protein kinase kinase kinase kinase 1 (Homo sapiens) (UniProt Q92918). The experiment in a line: Inhibition of human recombinant HPK1 at 15 nM related to control ULK1.

Chain of Serine/threonine-protein kinase 33 (Homo sapiens) (Q9BYT3 whole entry, looked up): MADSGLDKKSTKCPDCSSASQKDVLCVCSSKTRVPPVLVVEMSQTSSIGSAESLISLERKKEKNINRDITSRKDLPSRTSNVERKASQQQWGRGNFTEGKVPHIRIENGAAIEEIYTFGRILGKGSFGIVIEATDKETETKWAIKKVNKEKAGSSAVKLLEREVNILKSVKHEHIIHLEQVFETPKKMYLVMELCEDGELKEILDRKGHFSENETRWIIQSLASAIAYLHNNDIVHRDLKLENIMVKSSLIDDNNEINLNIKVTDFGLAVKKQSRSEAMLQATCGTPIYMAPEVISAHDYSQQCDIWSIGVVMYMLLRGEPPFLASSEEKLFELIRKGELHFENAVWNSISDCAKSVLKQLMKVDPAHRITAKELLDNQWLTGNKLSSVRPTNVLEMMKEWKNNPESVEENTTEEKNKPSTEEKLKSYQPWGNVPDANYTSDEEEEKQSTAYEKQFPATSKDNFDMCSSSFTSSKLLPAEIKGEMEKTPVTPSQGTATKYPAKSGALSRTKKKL
Chain of Receptor tyrosine-protein kinase erbB-4 (Homo sapiens) (Q15303 whole entry): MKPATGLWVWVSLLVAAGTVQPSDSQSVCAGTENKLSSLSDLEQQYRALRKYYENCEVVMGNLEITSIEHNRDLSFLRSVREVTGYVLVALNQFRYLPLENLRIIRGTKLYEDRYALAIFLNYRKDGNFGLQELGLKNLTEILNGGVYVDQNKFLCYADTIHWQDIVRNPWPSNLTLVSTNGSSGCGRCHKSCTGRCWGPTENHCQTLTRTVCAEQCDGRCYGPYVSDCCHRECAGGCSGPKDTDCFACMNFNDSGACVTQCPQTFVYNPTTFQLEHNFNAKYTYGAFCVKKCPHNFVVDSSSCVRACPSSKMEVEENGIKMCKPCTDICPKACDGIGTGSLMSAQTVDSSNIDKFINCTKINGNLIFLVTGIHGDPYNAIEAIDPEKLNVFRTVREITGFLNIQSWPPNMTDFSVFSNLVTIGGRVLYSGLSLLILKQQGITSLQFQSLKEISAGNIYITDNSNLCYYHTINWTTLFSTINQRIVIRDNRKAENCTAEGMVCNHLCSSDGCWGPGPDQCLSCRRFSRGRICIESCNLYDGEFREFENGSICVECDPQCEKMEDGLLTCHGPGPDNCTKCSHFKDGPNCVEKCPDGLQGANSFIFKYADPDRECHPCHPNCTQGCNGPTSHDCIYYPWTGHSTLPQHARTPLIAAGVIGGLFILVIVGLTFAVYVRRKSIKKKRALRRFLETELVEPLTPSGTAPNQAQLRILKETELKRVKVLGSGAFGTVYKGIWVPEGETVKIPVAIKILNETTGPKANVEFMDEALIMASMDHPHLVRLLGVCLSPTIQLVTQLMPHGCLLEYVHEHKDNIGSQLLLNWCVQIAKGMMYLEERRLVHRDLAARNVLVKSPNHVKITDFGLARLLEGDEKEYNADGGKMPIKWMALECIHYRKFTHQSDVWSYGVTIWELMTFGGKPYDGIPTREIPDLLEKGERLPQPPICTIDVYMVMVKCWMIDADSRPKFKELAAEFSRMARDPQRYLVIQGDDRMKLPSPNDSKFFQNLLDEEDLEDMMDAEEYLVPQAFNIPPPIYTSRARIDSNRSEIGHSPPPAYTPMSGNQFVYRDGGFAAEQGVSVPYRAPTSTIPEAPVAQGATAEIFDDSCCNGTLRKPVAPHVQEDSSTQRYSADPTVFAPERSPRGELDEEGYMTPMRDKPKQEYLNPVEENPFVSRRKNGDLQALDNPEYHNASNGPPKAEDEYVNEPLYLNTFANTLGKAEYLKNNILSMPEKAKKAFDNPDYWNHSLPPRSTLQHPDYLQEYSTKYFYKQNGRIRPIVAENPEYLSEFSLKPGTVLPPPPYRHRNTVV
Chain of Ribosomal protein S6 kinase alpha-3 (Homo sapiens) (P51812 whole entry): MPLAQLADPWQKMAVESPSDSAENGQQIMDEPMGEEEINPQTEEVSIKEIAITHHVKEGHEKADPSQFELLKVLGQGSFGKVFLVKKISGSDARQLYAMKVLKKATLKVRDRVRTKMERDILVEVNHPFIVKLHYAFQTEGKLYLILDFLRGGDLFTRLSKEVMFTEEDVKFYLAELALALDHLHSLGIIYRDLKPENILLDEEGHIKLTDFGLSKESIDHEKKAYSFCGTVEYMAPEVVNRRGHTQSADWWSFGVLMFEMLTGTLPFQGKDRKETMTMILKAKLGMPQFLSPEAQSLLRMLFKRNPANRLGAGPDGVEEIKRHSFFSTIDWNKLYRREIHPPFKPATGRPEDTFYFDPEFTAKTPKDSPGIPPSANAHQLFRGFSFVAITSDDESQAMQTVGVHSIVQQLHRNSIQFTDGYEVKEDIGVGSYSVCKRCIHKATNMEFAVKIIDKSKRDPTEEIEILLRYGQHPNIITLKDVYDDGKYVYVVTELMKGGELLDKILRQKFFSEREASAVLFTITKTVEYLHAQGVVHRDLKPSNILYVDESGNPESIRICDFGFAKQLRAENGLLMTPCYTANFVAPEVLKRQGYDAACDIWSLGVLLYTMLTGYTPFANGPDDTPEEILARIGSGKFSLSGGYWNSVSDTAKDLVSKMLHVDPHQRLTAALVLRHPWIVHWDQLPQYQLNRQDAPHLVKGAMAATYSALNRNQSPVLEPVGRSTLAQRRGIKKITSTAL
Chain of Cyclin-dependent kinase 12 (Homo sapiens) (Q9NYV4 whole entry, looked up): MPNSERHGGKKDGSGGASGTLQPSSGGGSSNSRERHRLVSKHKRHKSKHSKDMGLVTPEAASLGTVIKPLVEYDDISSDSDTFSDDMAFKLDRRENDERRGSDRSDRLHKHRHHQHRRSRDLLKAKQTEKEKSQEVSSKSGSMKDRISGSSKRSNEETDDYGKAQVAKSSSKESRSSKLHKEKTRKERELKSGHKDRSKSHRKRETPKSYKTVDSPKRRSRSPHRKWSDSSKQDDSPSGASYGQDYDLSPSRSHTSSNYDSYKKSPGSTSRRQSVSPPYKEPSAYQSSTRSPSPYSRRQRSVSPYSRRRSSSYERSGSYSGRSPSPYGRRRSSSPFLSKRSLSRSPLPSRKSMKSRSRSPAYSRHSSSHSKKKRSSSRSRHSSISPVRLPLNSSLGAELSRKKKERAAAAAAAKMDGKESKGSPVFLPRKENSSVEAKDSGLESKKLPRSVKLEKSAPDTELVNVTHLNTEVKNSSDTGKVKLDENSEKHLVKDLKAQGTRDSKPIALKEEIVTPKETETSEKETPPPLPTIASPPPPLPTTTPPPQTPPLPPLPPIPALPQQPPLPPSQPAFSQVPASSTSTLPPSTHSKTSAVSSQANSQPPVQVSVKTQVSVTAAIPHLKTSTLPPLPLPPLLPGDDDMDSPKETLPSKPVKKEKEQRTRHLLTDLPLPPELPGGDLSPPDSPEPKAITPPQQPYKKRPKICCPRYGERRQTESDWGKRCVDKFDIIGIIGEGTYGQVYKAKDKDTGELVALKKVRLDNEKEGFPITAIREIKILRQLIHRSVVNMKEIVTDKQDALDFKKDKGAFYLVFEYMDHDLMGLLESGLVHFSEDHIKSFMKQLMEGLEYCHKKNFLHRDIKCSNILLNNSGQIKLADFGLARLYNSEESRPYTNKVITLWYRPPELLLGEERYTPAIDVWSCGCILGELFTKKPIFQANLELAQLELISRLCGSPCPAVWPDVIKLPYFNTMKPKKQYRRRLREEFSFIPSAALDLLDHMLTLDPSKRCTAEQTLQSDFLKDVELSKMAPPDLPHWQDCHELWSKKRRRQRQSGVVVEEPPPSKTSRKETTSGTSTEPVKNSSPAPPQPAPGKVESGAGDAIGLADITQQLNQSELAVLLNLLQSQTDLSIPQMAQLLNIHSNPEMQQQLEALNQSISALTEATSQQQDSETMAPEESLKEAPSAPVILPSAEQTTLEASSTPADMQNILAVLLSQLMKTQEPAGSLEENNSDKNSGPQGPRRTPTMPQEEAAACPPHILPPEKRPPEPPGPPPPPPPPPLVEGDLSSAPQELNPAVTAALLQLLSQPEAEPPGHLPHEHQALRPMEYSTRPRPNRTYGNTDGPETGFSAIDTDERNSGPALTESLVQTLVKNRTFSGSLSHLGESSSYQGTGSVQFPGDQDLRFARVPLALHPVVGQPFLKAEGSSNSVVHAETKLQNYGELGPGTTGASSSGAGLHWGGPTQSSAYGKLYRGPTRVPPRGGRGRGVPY
Chain of Activated CDC42 kinase 1 (Homo sapiens) (Q07912 whole entry, looked up): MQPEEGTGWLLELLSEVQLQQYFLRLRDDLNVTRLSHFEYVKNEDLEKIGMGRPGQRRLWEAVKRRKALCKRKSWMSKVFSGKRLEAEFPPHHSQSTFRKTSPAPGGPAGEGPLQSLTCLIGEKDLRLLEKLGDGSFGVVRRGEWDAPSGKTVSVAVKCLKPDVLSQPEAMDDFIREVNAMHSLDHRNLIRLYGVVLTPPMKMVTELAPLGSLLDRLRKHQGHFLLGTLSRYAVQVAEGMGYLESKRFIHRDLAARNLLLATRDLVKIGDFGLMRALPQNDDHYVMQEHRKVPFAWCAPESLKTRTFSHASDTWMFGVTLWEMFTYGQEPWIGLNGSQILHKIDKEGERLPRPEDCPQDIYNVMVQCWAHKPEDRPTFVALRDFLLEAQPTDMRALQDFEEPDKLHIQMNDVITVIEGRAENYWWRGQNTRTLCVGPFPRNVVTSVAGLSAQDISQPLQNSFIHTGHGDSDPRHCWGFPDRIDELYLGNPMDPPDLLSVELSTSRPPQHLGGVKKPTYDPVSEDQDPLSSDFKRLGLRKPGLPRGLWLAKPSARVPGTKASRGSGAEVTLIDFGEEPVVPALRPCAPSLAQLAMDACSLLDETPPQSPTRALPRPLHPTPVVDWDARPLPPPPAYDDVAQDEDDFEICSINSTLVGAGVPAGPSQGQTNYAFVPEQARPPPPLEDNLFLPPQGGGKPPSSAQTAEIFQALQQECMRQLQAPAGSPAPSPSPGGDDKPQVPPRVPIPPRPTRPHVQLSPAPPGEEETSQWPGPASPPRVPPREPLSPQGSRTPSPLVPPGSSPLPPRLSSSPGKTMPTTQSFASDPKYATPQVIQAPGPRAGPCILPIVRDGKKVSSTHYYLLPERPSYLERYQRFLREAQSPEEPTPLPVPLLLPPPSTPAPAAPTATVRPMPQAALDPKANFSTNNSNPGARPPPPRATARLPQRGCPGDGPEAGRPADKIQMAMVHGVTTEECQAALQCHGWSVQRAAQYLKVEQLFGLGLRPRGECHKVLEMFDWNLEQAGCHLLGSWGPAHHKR

For orientation: inhibition means how much of the control response was suppressed. On to `O=C(N[C@@H](C1CC1)C(F)(F)F)c1cc(-c2cnn3cc(-c4ccc(F)cc4)cnc23)cs1`, for which the inhibition in [1] turned out to be 8%. Moreover, the fold change (FC) in test [2] was 0.
As for `CNC(=O)c1ccccc1Oc1nc(Nc2cc(OC)c(OC)c(OC)c2)ncc1Br`, the fold change (FC) was found to be 0.42 in [3]; 0 in test [4]; 0.03 in test [5]; 0.5 in [6]; 0 in test [7].
On to `CC(C)[C@H](NC(=O)c1cc(-c2cnn3cc(-c4ccc(OCCN5CCCCC5)cc4)cnc23)cs1)C(F)(F)F`, for which the inhibition in test [8] worked out at 26%; in test [9], 11%; in test [10], 16%. The fold change (FC) in test [11] and in test [12] was 0 in each case.
